# Source: PubChem BioAssay
# SKN-1 inh – C. elegans SKN-1 inhibition; C. elegans VP596 Pgst-4::GFP/RFP ratio, acrylamide-induced, 24 h; actives 0.49% (n = 360,000); inhibition, % at 21.8 µM;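 active means interference check ratio from 0.5 to 1.5 plus GFP to RFP signal ratio inhibition reaching or exceeding a fixed threshold, cut at about 30% in these data, passing the limit was not always enough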
# MT1-MMP act inh – MT1-MMP (human) activation inhibition; GFP/RFP ratio change, % at 20 µM; HT1080 RFP-PRO-GFP cells, GFP/RFP ratio fluorescence, overnight; percent of plate control window, DMSO zero; AID 651647; actives 0.061% (n = 360,000); P50281;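 active means GFP/RFP ratio change of at least 30% with cell ATP level not reduced by more than half and red fluorescence within 50% of control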
#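 Assay system: RFP-PRO-GFP reporter HT1080 cells; read-out basis: GFP/RFP fluorescence ratio; benchmarks: DMSO wells and RFP-L50D-GFP cells; doses: 20 µM single dose, 1% DMSO; schedule: overnight cell settling, then overnight compound exposure, 37 °C, 5% CO2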
# eIF4H inh – inhibitors of RNA binding by human eIF4H; actives 0.94% (n = 290,000); eIF4H fluorescence polarization binding assay; inhibition, % at 35 µM; Q15056;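 further: calls also rest on retests at 20 µM and on dose response follow-up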
# PABP1 MLLE inh – inhibitors of microRNA-mediated deadenylation, human PABP1 MLLE binding | P11940 | GST-MLLE / FITC-PAM2 fluorescence polarization | inhibition, % at 20 µM | actives 0.36% (n = 360,000) | AID 588489; in the data active means inhibition above about 35%, passing the limit was not always enough;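 further: plate controls were DMSO wells with GST-MLLE for no effect and wells lacking GST-MLLE protein for full effect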
# PABP polyA inh – PABP-poly(A) binding inhibition; PABP-poly(A) RNA binding, fluorescence polarization; AID 2014; actives 1% (n = 290,000); P11940; calls only at 35 µM;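 further: calls also rest on retests at 20 µM and on dose response follow-up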
# Starred values were filed as active, the others as inactive; i = inactive; ? = inconclusive; · = not tested or not shown; + = active, no number. This is a sample that favours compounds with a hit; in the whole collection about 1.8% have one here. Unless noted, how the calls were made is not given here.
SMILES,SKN-1 inh,MT1-MMP act inh,eIF4H inh,PABP1 MLLE inh,PABP polyA inh
CCCCCOc1ccccc1C(=O)NCCCC(=O)O,-8,1,1,-8,i
Cc1sc2ncnc(NCc3ccco3)c2c1C,1,0,66*,-2,+
COC(=O)c1ccc(CNC(=O)c2ccc(S(=O)(=O)N(C)c3ccccc3OC)cc2)cc1,-13,-1,·,6,·
CCN(CC(=O)NCc1ccc(F)cc1)C(=O)COc1ccc2ccccc2c1,21,2,-18,-5,i
Cc1ccccc1NC(=O)CSc1nnc(C)c(=O)[nH]1,-4,-2,-5,43*,i
O=C(c1ncn(Cc2ccccc2)c1C(=O)N1CCc2ccccc2C1)N1CCc2ccccc2C1,-11,-4,·,10,·
O=C1C=CC(=O)N1c1ccccn1,1,-2,·,36,·
COc1cccc(CNC(=O)CCC2CCCN(C(=O)c3ccccc3N(C)C)C2)c1 (stereo unspecified),0,-1,-13,2,i
O=c1oc2ccc(Br)cc2cc1-c1nc2ccccc2o1,4,-145,-8,-11,i
CN(C)CCCN1C(=O)c2cccc3cccc(c23)C1=O,14,-1,9,6,i
COc1cc2nc(C3CC3)n(NC(=O)c3ccc(Cl)cc3)c(=O)c2cc1OC,37*,0,2,5,i
CCc1cc(=O)oc2c(CN3CCCC3)c(O)c(Cl)cc12,-4,1,47,5,i
CCCc1cc(C(=O)Nc2nccs2)cs1,33*,9,-2,-15,i
CCc1nc2c(OCC(=O)N3CCOCC3)cccn2c1N(C)C(=O)COc1ccccc1,20,-1,·,-2,·
O=C(COC(=O)c1cc2c(s1)CCC2)Nc1ccc(F)cc1,-10,-11,97*,4,+
CCC(CC)C(=O)NCc1ccc2c(c1)cc(C)n2C,40,25,2,21,i
CCN(CC)CCSC(=O)C(c1ccccc1)c1ccccc1,-2,2,·,47*,·
ClC(Cl)(Cl)C1=NCc2nnn(Cc3ccccc3)c2N1,5,2,·,2,·
CCN(CC)CCCNc1ncnc2ccccc12,6,-3,44,3,+
Cc1ccc(NC(=O)CN2C(=O)S/C(=C\c3cccn3-c3cccc(C(=O)O)c3)C2=O)c(C)c1,5,15,91*,7,+
COc1ccc(NC(=O)c2cccnc2)c([N+](=O)[O-])c1,-7,0,-2,-1,i
Cc1cc(SCC(=O)N/N=C/c2ccc(O)c(O)c2O)c(C)cc1Br,16,-19,93*,12,+
COc1ccc(OC)c(C(=O)C2COC(=O)C2)c1 (stereo unspecified),37*,14,-2,3,i
COC(=O)c1ccccc1NC(=O)CC(=O)Nc1ccccc1C(=O)OC,-3,-5,-13,-6,i
Cc1cc(C(=O)N2CCC(C)(C(=O)NS(=O)(=O)C3CC3)C2)n(C(C)(C)C)n1 (stereo unspecified),17,2,·,-7,·
SMILES,SKN-1 inh,MT1-MMP act inh,eIF4H inh,PABP1 MLLE inh,PABP polyA inh
O=S1(=O)N[C@H](Cc2ccccc2)COc2cc(N3CCC[C@@H]3CO)ccc21,-15,2,·,·,·
COc1ccc(/C=C2\SC(=O)N(CC(=O)Nc3ccccc3O)C2=O)cc1OC,35*,3,2,4,i
N/C(=N\OC(=O)/C=C/c1ccccc1)c1ccccc1,36*,4,-4,-2,i
CNC(=O)c1ccc2snnc2c1,10,0,0,1,i
O=C(NC(Sc1ccc(Cl)cc1)C(=O)O)c1ccccc1 (stereo unspecified),13,-5,·,40*,·
COc1cnc(-c2cccc(C(F)(F)F)c2)[nH]c1=O,-4,4,5,-7,i
C(/C=C/c1ccccn1)=C\c1ccccc1,64*,-1,·,2,·
CCOC(=O)c1c(N)sc2c1CCC(CC)C2 (stereo unspecified),-6,-9,7,18,i
CC(Oc1ccc(Br)cc1)C(=O)N(Cc1ccccc1)c1c(N)n(Cc2ccccc2)c(=O)[nH]c1=O (stereo unspecified),18,8,·,12,·
CC1CCCCC1NC(=O)CN1C(=O)NC(C)(c2cccc(Br)c2)C1=O (stereo unspecified),14,3,·,4,·
Cc1cccc(C)c1NC(=O)CN1C(=O)S/C(=C\c2cccn2-c2cccc(C(=O)O)c2)C1=O,-7,-2,80*,-3,+
NC1=C(Br)C(=O)c2ncccc2C1=O,8,-12,·,39*,·
O=C(/C=C/Nc1ccccc1O)c1ccco1,6,-12,2,-38,i
COC(=O)c1ccc(CSc2nc3scc(-c4cccs4)c3c(=O)[nH]2)o1,6,3,54*,-17,+
CSc1c(C#N)c(N)nc2sc(C(=O)c3ccccc3)c(N)c12,-5,·,85*,11,+
C#Cc1cccc(-n2nnc(C(=O)OC)c2-c2ccccc2)c1,38*,0,-2,1,i
O=C(/C=C/Nc1ccc(Br)cc1F)c1ccco1,76*,-7,-1,-19,i
Cn1c2ccccc2c2nnc(SCc3nnc(-c4ccccc4)o3)nc21,·,·,-9,·,+
CCCCn1c(N)c(N(CC(C)C)C(=O)COC(=O)Cc2cccc(OC)c2)c(=O)[nH]c1=O,5,1,·,4,·
COCCn1c(C)cc(/C=C2\NC(=S)N(C)C2=O)c1C,14,-9,65,-62,+
Cc1ccc(S(=O)(=O)c2cc(Nc3ccccc3)ccc2O)cc1,1,2,·,-3,·
COc1nccnc1NS(=O)(=O)c1ccc(NC(=S)NC(=O)c2cccc(F)c2)cc1,8,4,-10,29,i
COc1ccc(/C=C/C(=O)NC(=S)Nc2ccc(S(=O)(=O)Nc3nccnc3OC)cc2)cc1,-4,-2,-3,38*,i
Nc1ccc(C(=O)N/N=C/c2cn(Cc3ccc(F)cc3)c3ccccc23)cc1,8,4,-1,5,i
Cc1ccn(C)c(=N)c1,19,-2,+,-89,+
O=C(CSc1nc2[nH]ncc2c(=O)[nH]1)Nc1nccs1,·,·,+,·,+
Brc1ccccc1OCCCCn1cnc2ccccc21,4,-11,-2,-8,i
Cc1nc(S/C(=C/c2ccc(-c3ccc(Cl)cc3)o2)C(=O)O)n[nH]1,5,0,43,-20,i
Cc1nc2ccccc2nc1OCc1ccccc1,47*,-2,0,3,i
